This note sets out measurements from the RNAGym collection of RNA variant scans (doi:10.1126/science.aae0568).

B1: tRNA (parent)
chain: GUUCCGUUGGCGUAAUGGUAACGCGUCUCCCUCCUAAGGAGAAGACUGCGGGUUCGAGUCCCGUACGGAACG

Variants at the floor of the assay were thinned out. Where only a bound is given, the exact number is not on record here.

The data set covers variants of B1. Kind of data set: yeast fitness relative to wild type (ratio to wild type); higher = fitter; tRNA-Arg(CCU), competitive growth, 37 C, YPD. The method in brief: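 Gene amplicons from the start population and from each of six end populations were read by 100-nucleotide paired-end sequencing. Those end populations came from pooled Saccharomyces cerevisiae strains carrying tRNA-Arg(CCU) gene variants at the native locus, competed in YPD at 37°C for 24 hours. Fitness relative to wild type was worked out from changes in genotype frequencies. Genotypes needed ≥ 100 starting reads, and estimates < 0.5 were set to 0.5.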
Regarding GUUCCGUUGGCGUGAUGGUAAGGCGUCUCACUCCUAAGGAGAAGACUGCGGGUUCGAGUCCCGUACGGAACG [A14G C22G C30A], the yeast fitness was determined as 0.528. With GUUCCGUUGGCGUGAUGGUAACGCGUCUACCUCCUAAGGAGAAGACUGCGGGUUCGAGUCCCGUACGGAACG [A14G C29A] the figure was 0.581; with GUUCCGUUGGCGUGAUGGUAACGCGUGUCCCUCGUAUGGAGAAGACUGCGGGUUCGAGUCGCGUACGGAACG [A14G C27G C34G A37U C61G], at most 0.5. On to GUUCCGUUGGCGUGAUGGUAACGCGUCUCACUCGUAAGGAGAAGACUGCGGGUUCGAGUCCUGUACGGAACG [A14G C30A C34G C62U], for which the yeast fitness is at most 0.5. With GUUCCGUUGGCGUGAUGGUAACGAGAGUCCCCCCUAAGGAGAAGACUGCGGGUUCGAGUUCCGUACGGAACG [A14G C24A U26A C27G U32C C60U] the figure was at most 0.5; with GUUCCGUUGGCGUGAUGGUAAUGCGUCUGCCUGCUAGGGAGAAGACUGCGGGUUCGAGUCCCGUACGGAACG [A14G C22U C29G C33G A37G], at most 0.5.

Regarding GUUCCGUUGGCGUGAUGGUAACGCGUCUUCCUCCUAAGGAGAAGACUGCGGGUUCGCGUCCCGUACGGAACG [A14G C29U A57C], the yeast fitness was at most 0.5. Take GUUCCGUUGGCGUGAUGGUAAUGCGUCUCCCUCUUAAGGAGAAGACUGCGCGUUCGAAUCCCGUACGGAACG [A14G C22U C34U G51C G58A]: the yeast fitness was at most 0.5. As to GUUCCGUUGGCGUGAUGGUAACGGGUCUCCUUCCUAAGGAGAAGACCGCGGGUUAGAGUCCCGUACGGAACG [A14G C24G C31U U47C C55A], the yeast fitness was at most 0.5.

As to GUUCCGUUGGCGUGAUGGUAAGGCGUCUCCCUCCCAAGGAGAAGACUGCGGGUUCGCGUCCCGUACGGAACG [A14G C22G U35C A57C], the yeast fitness was at most 0.5. For GUUCCGUUGGCGUGAUGGUAACGCGUCUUCCUCCUAAGGAGAAGACUGCGGGUUCGAGUCCCGUGCGGAACG [A14G C29U A65G], the yeast fitness was 0.555. In the case of GUUCCGUUGGCGUGAUGGUAAUGCGUCUCCCUCCUAAGGAGAAGACUGAGGGUUCGAGUCCCGUACGGAACG [A14G C22U C49A] it was at most 0.5; in that of GUUCCGUUGGCGUGAUGGUAACGCGUGUCCCUCCUAGGGAGAAGACUGCGGGUUCGAGGCCCGUACGGAACG [A14G C27G A37G U59G], at most 0.5; in that of GUUCCGUUGGCGUGAUGGUAACGUGUCUCCCUCCUAAGGAGAAGACUGCGGGUUCGAGUCCCCUACGGAACG [A14G C24U G63C], at most 0.5.

Turning to GUUCCGUUGGCGUGAUGGUAACGCGUUUCCCUCCUAAGGAGAAGACUGCGGGUUAGAGUCCCGUACGGAACG [A14G C27U C55A], the yeast fitness turned out to be 0.56. In the case of GUUCCGUUGGCGUGAUGGUAACGCGUCUGCCUCCUAAGGAGAAGACGGCGGGUUCGAAUCCCGUACGGAACG [A14G C29G U47G G58A] it was at most 0.5; in that of GUUCCGUUGGCGUGAUGGUAACGCGUCUGCCUCCUAGGGAGAAGACUGCGGGUUCGAGUCCCGUACGGAACG [A14G C29G A37G], at most 0.5; in that of GUUCCGUUGGCGUGAUGGUAAUGCGUCUCCCUCCUAAGGAGAAGAGUGCGGGUUCGAGUGCCGUACGGAACG [A14G C22U C46G C60G], at most 0.5. In the case of GUUCCGUUGGCGUGAUGGUAAGGCGUCUCCCUCCUAAGGAGAAGACUGCGGGUUCGAGUCCCGUACGGACCG [A14G C22G A70C] it was 0.637; in that of GUUCCGUUGGCGUGAUGGUAAAGCGUAUUCCUCCUAAGGAGCAGACUGCGGGUUCGAGUCCCGUACGGAACG [A14G C22A C27A C29U A42C], at most 0.5; in that of GUUCCGUUGGCGUGAUGGUAACGCGUGUCCCUCCUAAGGAGAAGACUGCGGGUUCGAGUCUCGUACGGAACG [A14G C27G C61U], at most 0.5. With GUUCCGUUGGCGUGAUGGUAACGCGUUUCCCUUCCAAGGAGAAGACUGCGGGUUCGAGUCCCGUACGGAACG [A14G C27U C33U U35C] the figure was at most 0.5; with GUUCCGUUGGCGUGAUGGUAACGCGUCUCACUCCUAAGGAGAAGGCUGCGGGUUCGAGUGCCGUACGGAACG [A14G C30A A45G C60G], 0.668. With GUUCCGUUGGCGUGAUGGUAACGCGUGUCCAUGCUAAGGAGAAGACUGUGGGUUCGACUCCCGUACGGAACG [A14G C27G C31A C33G C49U G58C], the yeast fitness was at most 0.5. Consider GUUCCGUUGGCGUGAUGGUAACGUGUCUCCCUCCUAAGGAGAAGCCUGCGUGUUCGAGCCCCGUACGGAACG [A14G C24U A45C G51U U59C], for which the yeast fitness was at most 0.5. With GUUCCGUUGGCGUGAUGGUAACGUGUCUCCCUCCUAAGGAGAAGACUGCGGGUUCGAGUCCCGUCCGGAACG [A14G C24U A65C] the figure was 0.542. In the case of GUUCCGUUGGCGUGAUGGUAACGCGUCUGCCUCCUAAGGAGAUGAUUGCGGGUUCGAGUCCCGUACGGAACG [A14G C29G A43U C46U] it was at most 0.5; in that of GUUCCGUUGGCGUGAUGGUAACGCGUCUCCCUCCUAAGGAGAAGACUGCGGGUUCGAGUCCCGUGCGGAUCG [A14G A65G A70U], 0.566. For GUUCCGUUGGCGUGAUGGUAACGUGUCUCCCUCCUAAGGAGCAGACUGCAGGUUCGAGUCCCGUACGGAACG [A14G C24U A42C G50A], the yeast fitness was at most 0.5. In the case of GUUCCGUUGGCGUGAUGGUAACGCGUGUCCCUCGUAUGGAGAAGACUGCGGGUUCGAGUCCUGUACGGAACG [A14G C27G C34G A37U C62U] it was at most 0.5. As for GUUCCGUUGGCGUGAUGGUAACGCGUCUCCCUCCUAAGGAGAAGACUGCGGGUUCGAGUCCCGUGCGGAACG [A14G A65G], the yeast fitness worked out at 0.887. On to GUUCCGUUGGCGUGAUGGUAAUGCGUCUCCCUGCUAAGGAGAAGACUGCGGGUUCGAGUCCCGUACGGAACG [A14G C22U C33G], for which the yeast fitness was at most 0.5. In the case of GUUCCGUUGGCGUGAUGGUAACGCGUGUCCCUCGUAUGGAGAAGACUGCGGGUUCGAGUCCCGAACGGACCG [A14G C27G C34G A37U U64A A70C] it was 0.522. In the case of GUUCCGUUGGCGUGAUGGUAACGGAUCUCCCUCCUAAGGAGAGGACUGAGGGUUCGAGUCCCGUACGGAACG [A14G C24G G25A A43G C49A] it was at most 0.5; in that of GUUCCGUUGGCGUGAUGGUAACGCGUCUGCUUCCUAAGGAGAAGACUGCGGGUUUGAGUCCCGUACGGCACG [A14G C29G C31U C55U A69C], at most 0.5. In the case of GUUCCGUUGGCGUGAUGGUAACGCGUAUCCCUCCUACGGAGAAAACUGCGGGUUCGAGUCCCGUACGGAACG [A14G C27A A37C G44A] it was 0.563; in that of GUUCCGUUGGCGUGAUGGUAAGGCGUCUCCCUUCUAAGGAGAAGACUGCGGGUUCGAAUACCGUACGGAACG [A14G C22G C33U G58A C60A], 0.51.
